Laboratory results: ChEMBL document CHEMBL1828575, “Design, synthesis and antiproliferative activities of biarylolefins based on polyhydroxylated and carbohydrate scaffolds” (Eur J Med Chem, 2011)

What was measured:
Assay type in all cases: functional
[1] = Cytotoxicity against human NCI60 cells assessed as cellular growth at 10 uM after 48 hrs by SRB assay relative to untreated control
Summary of the method: (§1)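 NCI-60 panel lines grown in RPMI 1640 with 5% FBS and 2 mM L-glutamine. Plated at 5000–40,000 cells/well and preincubated 24 h at 37 °C, 5% CO₂, with time-zero plates fixed in TCA. Compounds, dissolved in DMSO and diluted in medium, were applied for 48 h. Cells were TCA-fixed (10% final for adherent, 16% for suspension) and stained with 0.4% SRB in 1% acetic acid. Dye was solubilised in 10 mM Tris base and read at 515 nm; growth was expressed as a percentage of untreated control.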

NCI-H522 = assay: Antitumor activity against human NCI-H522 cells after 48 hrs by SRB assay; details: NCI-H522, 48 h
Summary of the method: (§2)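 NCI60 panel in RPMI 1640 with 5% FBS and 2 mM L-glutamine. Cells were plated at 5000–40,000/well by doubling time, held 24 h, then time-zero plates were TCA-fixed. Five concentrations (10-fold or half-log dilutions of DMSO stocks) were applied for 48 h at 37 °C, 5% CO2. Cells were fixed with cold TCA (10% final adherent, 16% suspension) and stained with 0.4% SRB. Bound dye was dissolved in 10 mM Tris and read at 515 nm. GI50, TGI and LC50 were calculated per line.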

BT-549 = assay: Antitumor activity against human BT549 cells after 48 hrs by SRB assay; details: BT-549, 48 h
Summary of the method: (§3)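 NCI60 screen: cells grown in RPMI 1640 with 5% FBS and 2 mM L-glutamine, plated at 5000–40,000 cells/well by doubling time, preincubated 24 h at 37 °C with 5% CO2. Compounds were diluted from DMSO stocks and given for 48 h, at five concentrations for dose response. A time-zero plate was TCA-fixed. Cells were TCA-fixed, stained with 0.4% SRB and read at 515 nm, with growth expressed relative to untreated controls.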

HOP-62 = assay: Antitumor activity against human HOP62 cells after 48 hrs by SRB assay; details: HOP-62, 48 h; summary of the method: as §2
NCI-H460 [2] = assay: Antitumor activity against human NCI-H460 cells after 48 hrs by SRB assay; details: NCI-H460, 48 h; summary of the method: as §2
KM12 = assay: Antitumor activity against human KM12 cells after 48 hrs by SRB assay; details: KM12, 48 h; summary of the method: as §2
UACC-257 = assay: Cytotoxicity against human UACC257 cells assessed as cellular growth at 10 uM after 48 hrs by SRB assay; summary of the method: as §1
COLO 205 = assay: Antitumor activity against human COLO205 cells after 48 hrs by SRB assay; details: COLO 205, 48 h; summary of the method: as §2
HT-29 = assay: Antiproliferative activity against human HT-29 cells after 48 hrs by SRB assay; details: HT-29, 48 h; summary of the method: as §2
SN12C = assay: Cytotoxicity against human SN12C cells assessed as cellular growth at 10 uM after 48 hrs by SRB assay; summary of the method: as §1
NCI-H460 [3] = assay: Cytotoxicity against human NCI-H460 cells assessed as cellular growth at 10 uM after 48 hrs by SRB assay; summary of the method: as §1
NCI-H226 [4] = assay: Antitumor activity against human NCI-H226 cells after 48 hrs by SRB assay; details: NCI-H226, 48 h; summary of the method: as §2
SF-268 [5] = assay: Antitumor activity against human SF268 cells after 48 hrs by SRB assay; details: SF-268, 48 h; summary of the method: as §2
SNB-75 = assay: Antitumor activity against human SNB75 cells after 48 hrs by SRB assay; details: SNB-75, 48 h
Summary of the method: (§4)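 NCI60 panel cells grown in RPMI 1640 with 5% FBS and 2 mM L-glutamine, plated at 5000–40,000 cells/well and preincubated 24 h at 37 °C, 5% CO₂. Compound was added from DMSO at five concentrations, 10-fold or 1/2 log dilutions, then incubated 48 h.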

SF-268 [6] = assay: Cytotoxicity against human SF268 cells assessed as cellular growth at 10 uM after 48 hrs by SRB assay; summary of the method: as §1
T47D = assay: Antitumor activity against human T47D cells after 48 hrs by SRB assay; summary of the method: as §4
UACC-62 = assay: Antitumor activity against human UACC62 cells after 48 hrs by SRB assay; details: UACC-62, 48 h; summary of the method: as §4
OVCAR-4 = assay: Antitumor activity against human OVCAR4 cells after 48 hrs by SRB assay; details: OVCAR-4, 48 h; summary of the method: as §2
NCI-H226 [7] = assay: Cytotoxicity against human NCI-H226 cells assessed as cellular growth at 10 uM after 48 hrs by SRB assay; summary of the method: as §1
HL-60(TB) = assay: Antitumor activity against human HL-60(TB) cells after 48 hrs by SRB assay; details: HL-60, 48 h; summary of the method: as §3
MOLT-4 = assay: Cytotoxicity against human MOLT4 cells assessed as cellular growth at 10 uM after 48 hrs by SRB assay; summary of the method: as §1
[8] = read-out: LC50 (the source's name)
[9] = read-out: pLC50 (the source's name) (converted)

Compound: COc1ccc(/C(=C2/O[C@@H]([C@H]3COC(C)(C)O3)[C@H]3OC(C)(C)O[C@@H]23)c2cc(OC)c(OC)c(OC)c2)cc1O
- Activity [1]: 57%
- GI50 (NCI-H522): 2.73 µM
- TGI (NCI-H522): 9.08 µM
- CC50 (NCI-H522; [8]): > 100 µM
- GI50 (BT-549; read-out: GI50): 5.39 µM
- CC50 (BT-549; [8]): > 100 µM
- TGI (BT-549; read-out: TGI): > 100 µM
- GI50 (BT-549; read-out: pGI50 (converted)): 5.37 µM
- CC50 (BT-549; [9]): > 100 µM
- TGI (BT-549; read-out: pTGI (converted)): > 100 µM
- GI50 (HOP-62): 5.93 µM
- TGI (HOP-62): 25.5 µM
- CC50 (HOP-62; [8]): 96.8 µM
- GI50 (NCI-H460 [2]; read-out: GI50): 4.31 µM
- CC50 (NCI-H460 [2]; [8]): > 100 µM
- TGI (NCI-H460 [2]; read-out: TGI): > 100 µM
- GI50 (NCI-H460 [2]; read-out: pGI50 (converted)): 4.27 µM
- CC50 (NCI-H460 [2]; [9]): > 100 µM
- TGI (NCI-H460 [2]; read-out: pTGI): > 100 µM
- GI50 (KM12): 3.99 µM
- LC50 (KM12): > 100 µM
- TGI (KM12): > 100 µM
- Activity (UACC-257): 107.04%
- CC50 (COLO 205; [8]): > 100 µM
- TGI (COLO 205; read-out: TGI): > 100 µM
- GI50 (COLO 205; read-out: pGI50 (converted)): 17.8 µM
- CC50 (COLO 205; [9]): > 100 µM
- TGI (COLO 205; read-out: pTGI (converted)): > 100 µM
- LC50 (50% net cell kill) (HT-29): > 100 µM
- GI50 (HT-29; read-out: GI50): 3.99 µM
- TGI (HT-29; read-out: TGI): > 100 µM
- GI50 (HT-29; read-out: pGI50 (converted)): 3.98 µM
- CC50 (HT-29; [9]): > 100 µM
- TGI (HT-29; read-out: pTGI (converted)): > 100 µM
- Activity (SN12C): 57.72%
- Activity (NCI-H460 [3]): 79.36%
- GI50 (NCI-H226 [4]; read-out: GI50): 2.59 µM
- CC50 (NCI-H226 [4]; [8]): > 100 µM
- TGI (NCI-H226 [4]; read-out: TGI): > 100 µM
- GI50 (NCI-H226 [4]; read-out: pGI50 (converted)): 25.7 µM
- CC50 (NCI-H226 [4]; [9]): > 100 µM
- TGI (NCI-H226 [4]; read-out: pTGI (converted)): > 100 µM
- LC50 (concentration killing 50% of cells relative to time zero) (SF-268 [5]): > 100 µM
- GI50 (SF-268 [5]; read-out: GI50): 6.95 µM
- TGI (SF-268 [5]; read-out: TGI): 31.4 µM
- GI50 (SF-268 [5]; read-out: pGI50 (converted)): 6.92 µM
- CC50 (SF-268 [5]; [9]): > 100 µM
- TGI (SF-268 [5]; read-out: pTGI (converted)): 31.6 µM
- GI50 (SNB-75): 1.8 µM
- TGI (SNB-75): 6.31 µM
- CC50 (SNB-75; [8]): 53.5 µM
- Activity (SF-268 [6]): 36.3%
- GI50 (T47D; read-out: GI50): 2.51 µM
- CC50 (T47D; [8]): > 100 µM
- TGI (T47D; read-out: TGI): > 100 µM
- GI50 (T47D; read-out: pGI50 (converted)): 25.1 µM
- CC50 (T47D; [9]): > 100 µM
- TGI (T47D; read-out: pTGI (converted)): > 100 µM
- GI50 (UACC-62; read-out: GI50): 5.79 µM
- CC50 (UACC-62; [8]): > 100 µM
- TGI (UACC-62; read-out: TGI): > 100 µM
- GI50 (UACC-62; read-out: pGI50 (converted)): 57.5 µM
- CC50 (UACC-62; [9]): > 100 µM
- TGI (UACC-62; read-out: pTGI (converted)): > 100 µM
- CC50 (OVCAR-4; [8]): > 100 µM
- GI50 (OVCAR-4; read-out: pGI50 (converted)): 9.12 µM
- CC50 (OVCAR-4; [9]): > 100 µM
- TGI (OVCAR-4; read-out: pTGI (converted)): > 100 µM
- Activity (NCI-H226 [7]): 107.94%
- GI50 (HL-60(TB); read-out: GI50): 3.39 µM
- CC50 (HL-60(TB); [8]): > 100 µM
- TGI (HL-60(TB); read-out: TGI): 23.3 µM
- GI50 (HL-60(TB); read-out: pGI50 (converted)): 3.39 µM
- CC50 (HL-60(TB); [9]): > 100 µM
- TGI (HL-60(TB); read-out: pTGI (converted)): 23.4 µM
- Activity (MOLT-4): 59.94%
